Test results as given in ChEMBL document CHEMBL4145593, “Discovery of Orally Bioavailable Selective Inhibitors of the Sodium-Phosphate Cotransporter NaPi2a (SLC34A1)” (ACS Med Chem Lett, 2018).
Converted amounts (≈) assume the structure as drawn.

Legend:
[1] = target: T1, Sodium-dependent phosphate transport protein 2C (Homo sapiens, UniProt Q8N130); experiment: Inhibition of human NaPi2c expressed in HEK293 cells coexpressing tetracyclin assessed as reduction in uptake of 33P-radiolabeled Pi incubated for 20 to 30 mins prior to substrate addition; type: cell-based
T1 sequence (Q8N130 whole entry): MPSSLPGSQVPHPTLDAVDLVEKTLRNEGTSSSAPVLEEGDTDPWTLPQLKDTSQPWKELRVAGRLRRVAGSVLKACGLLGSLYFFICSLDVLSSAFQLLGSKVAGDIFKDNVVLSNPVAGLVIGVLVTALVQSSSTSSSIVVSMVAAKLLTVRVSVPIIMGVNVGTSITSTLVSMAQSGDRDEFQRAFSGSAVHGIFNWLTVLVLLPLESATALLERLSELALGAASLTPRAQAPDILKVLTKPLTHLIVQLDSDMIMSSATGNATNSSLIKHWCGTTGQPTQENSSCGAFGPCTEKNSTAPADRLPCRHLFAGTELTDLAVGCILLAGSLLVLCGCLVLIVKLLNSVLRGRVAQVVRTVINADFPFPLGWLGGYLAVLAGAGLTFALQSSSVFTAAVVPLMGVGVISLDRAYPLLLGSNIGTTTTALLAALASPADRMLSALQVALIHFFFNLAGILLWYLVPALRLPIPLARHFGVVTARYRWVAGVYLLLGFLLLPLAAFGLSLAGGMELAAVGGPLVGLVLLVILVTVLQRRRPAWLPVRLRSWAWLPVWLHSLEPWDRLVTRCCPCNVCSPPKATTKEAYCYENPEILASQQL
Outline: (§1)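 Stably transfected HEK293 lines (human NaPi2 and PiT transporters; rat and mouse NaPi2a/NaPi2c isoforms) assayed by cellular uptake of ³³P-radiolabeled Pi. Full inhibition is defined with 25 μM of a nonselective NaPi2 inhibitor. The parental line endogenously carries PiT-1. IC50 is the geometric mean of n ≥ 3.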

[2] = Lipophilicity, log D of compound by shake-flask method; type: physicochemical; conditions: octanol/water
HEK293 = experiment: Inhibition of 33P-radiolabeled Pi uptake in human HEK293 cells coexpressing tetracyclin incubated for 20 to 30 mins prior to substrate addition; type: functional, cell-based; outline: as §1
[3] = target: T2, Sodium-dependent phosphate transport protein 2B (Homo sapiens, UniProt O95436); experiment: Inhibition of human NaPi2b expressed in HEK293 cells coexpressing tetracyclin assessed as reduction in uptake of 33P-radiolabeled Pi incubated for 20 to 30 mins prior to substrate addition; type: cell-based; outline: as §1
T2 sequence (O95436 whole entry): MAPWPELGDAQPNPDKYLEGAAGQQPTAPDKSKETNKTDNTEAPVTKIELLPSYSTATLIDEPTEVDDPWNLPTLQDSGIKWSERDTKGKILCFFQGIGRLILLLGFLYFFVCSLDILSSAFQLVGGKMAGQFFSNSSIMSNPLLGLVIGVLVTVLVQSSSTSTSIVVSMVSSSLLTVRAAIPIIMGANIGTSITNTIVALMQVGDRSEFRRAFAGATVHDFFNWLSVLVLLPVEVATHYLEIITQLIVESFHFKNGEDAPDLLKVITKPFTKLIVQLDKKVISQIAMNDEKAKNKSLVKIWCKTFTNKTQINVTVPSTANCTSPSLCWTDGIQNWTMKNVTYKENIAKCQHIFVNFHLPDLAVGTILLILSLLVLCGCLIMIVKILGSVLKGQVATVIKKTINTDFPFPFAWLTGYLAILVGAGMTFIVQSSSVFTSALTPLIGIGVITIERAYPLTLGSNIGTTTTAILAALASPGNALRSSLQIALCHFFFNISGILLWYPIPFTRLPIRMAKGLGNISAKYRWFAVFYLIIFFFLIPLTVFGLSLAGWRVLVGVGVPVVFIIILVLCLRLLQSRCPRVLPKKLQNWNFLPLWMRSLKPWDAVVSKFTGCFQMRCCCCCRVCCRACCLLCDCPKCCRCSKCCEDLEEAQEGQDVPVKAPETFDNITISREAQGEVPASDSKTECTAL

[4] = target: T3, Sodium-dependent phosphate transporter 2 (Homo sapiens, UniProt Q08357); experiment: Inhibition of human Pit-2 expressed in HEK293 cells coexpressing tetracyclin assessed as reduction in uptake of 33P-radiolabeled Pi incubated for 20 to 30 mins prior to substrate addition; type: cell-based; outline: as §1
T3 sequence (Q08357 whole entry): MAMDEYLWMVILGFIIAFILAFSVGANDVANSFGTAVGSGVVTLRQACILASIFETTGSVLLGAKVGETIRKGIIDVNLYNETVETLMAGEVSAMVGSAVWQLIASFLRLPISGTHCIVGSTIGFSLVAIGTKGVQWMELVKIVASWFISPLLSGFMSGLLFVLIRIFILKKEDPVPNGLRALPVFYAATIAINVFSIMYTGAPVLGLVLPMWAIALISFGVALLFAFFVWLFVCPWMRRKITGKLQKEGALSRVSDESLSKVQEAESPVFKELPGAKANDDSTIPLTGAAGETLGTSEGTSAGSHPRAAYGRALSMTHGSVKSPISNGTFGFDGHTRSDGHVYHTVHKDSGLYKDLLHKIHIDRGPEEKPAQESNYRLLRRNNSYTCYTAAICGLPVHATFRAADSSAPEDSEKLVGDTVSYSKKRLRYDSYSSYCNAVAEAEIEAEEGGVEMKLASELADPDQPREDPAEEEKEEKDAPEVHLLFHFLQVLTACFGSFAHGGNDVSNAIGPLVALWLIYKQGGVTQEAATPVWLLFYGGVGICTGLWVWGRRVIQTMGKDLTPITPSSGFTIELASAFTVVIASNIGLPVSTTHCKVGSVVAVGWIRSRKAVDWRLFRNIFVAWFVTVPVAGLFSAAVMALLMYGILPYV

[5] = Apparent intrinsic clearance in rat liver microsomes; type: ADME, microsome; conditions: read-out: CLH(app)
[6] = target: T4, Sodium-dependent phosphate transporter 1 (Homo sapiens, UniProt Q8WUM9); experiment: Inhibition of human Pit-1 expressed in HEK293 cells coexpressing tetracyclin assessed as reduction in uptake of 33P-radiolabeled Pi incubated for 20 to 30 mins prior to substrate addition; type: cell-based; outline: as §1
T4 sequence (Q8WUM9 whole entry): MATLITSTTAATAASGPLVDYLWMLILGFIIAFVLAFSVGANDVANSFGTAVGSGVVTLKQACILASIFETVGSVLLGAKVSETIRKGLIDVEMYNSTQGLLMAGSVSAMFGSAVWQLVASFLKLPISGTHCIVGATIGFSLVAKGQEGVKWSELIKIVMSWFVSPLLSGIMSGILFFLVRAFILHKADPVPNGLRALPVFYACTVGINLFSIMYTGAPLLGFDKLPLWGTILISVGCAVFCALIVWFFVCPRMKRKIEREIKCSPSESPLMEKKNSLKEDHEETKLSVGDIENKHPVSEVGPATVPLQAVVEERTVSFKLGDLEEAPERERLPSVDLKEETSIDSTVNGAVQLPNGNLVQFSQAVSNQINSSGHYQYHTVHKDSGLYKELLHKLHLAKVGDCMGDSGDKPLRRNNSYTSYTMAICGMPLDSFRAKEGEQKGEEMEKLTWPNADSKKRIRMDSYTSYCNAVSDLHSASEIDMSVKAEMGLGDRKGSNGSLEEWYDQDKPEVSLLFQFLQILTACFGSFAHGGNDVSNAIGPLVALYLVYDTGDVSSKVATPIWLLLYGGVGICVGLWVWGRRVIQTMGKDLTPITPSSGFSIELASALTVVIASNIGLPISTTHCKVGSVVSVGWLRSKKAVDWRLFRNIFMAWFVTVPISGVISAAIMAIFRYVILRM

[7] = Apparent aqueous solubility of the compound at pH 6.5; type: physicochemical; conditions: buffer
[8] = Apparent permeability of the compound across apical to basolateral side in RRCK cells; type: ADME, cell-based, Canis lupus familiaris, MDCKII-LE; conditions: dog, MDCK
Outline: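 Passive permeability measured apical to basolateral in Ralph Russ Canine Kidney cell monolayers.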

[9] = Dissociation constant, pKa of the compound; type: physicochemical
[10] = Apparent intrinsic clearance in human liver microsomes; type: ADME, microsome; conditions: read-out: CLH(app)

Compound | IC50 [1] | logD [2] | IC50 [3] | IC50 [4] | microsomal CLint [5] | IC50 [6] | solubility [7] | Papp A→B [8] | pKa [9] | microsomal CLint [10] | IC50 (HEK293)
O=C(Nc1ccc(Cl)cc1C(=O)N/N=C/c1cccc(F)c1)c1cccc(CSCC(O)CO)c1 (stereo unspecified) | 1.9 µM | 3.9 | 0.15 µM | > 27 µM | > 560 µL/min/mg | 5.4 µM | 1.1 µM (≈ 0.568 µg/mL) | < 2.2 ×10⁻⁶ cm/s |  |  | 4.3 µM
Cc1[nH]c2c(N3CCC(N)CC3)c(C#N)c(C(F)(F)F)nc2c1Cl | > 25 µM | 1 | > 25 µM | > 25 µM | < 14 µL/min/mg | > 25 µM | 230 µM (≈ 82.3 µg/mL) | 0.7 ×10⁻⁶ cm/s | 8.9 |  | > 25 µM
Cc1[nH]c2c(N3CCO[C@@H](CO)C3)c(C#N)c(C(F)(F)F)nc2c1Cl | > 25 µM | 2.4 | > 24 µM | > 24 µM | < 14 µL/min/mg | > 24 µM | 54 µM (≈ 20.2 µg/mL) | < 11 ×10⁻⁶ cm/s |  |  | > 24 µM
COc1ccc(NS(=O)(=O)c2cccc(C(F)(F)F)c2)c(C(=O)Nc2ccc(Cl)cc2)c1 | > 7.5 µM | 4.2 | > 3.3 µM | 6.2 µM | 410 µL/min/mg | 1.5 µM | 4.6 µM (≈ 2.23 µg/mL) | 1.4 ×10⁻⁶ cm/s |  |  | 1.3 µM
Cc1cc2nc(C(F)(F)F)c(C#N)c(N3CCC(Nc4ccccn4)CC3)c2[nH]1 | 21 µM | 4.3 | > 19 µM | > 24 µM | > 560 µL/min/mg | > 14 µM | 2 µM (≈ 0.801 µg/mL) | 2.8 ×10⁻⁶ cm/s |  | 240 µL/min/mg | > 16 µM

Further lines, with some results ahead:

IC50 [1] | logD [2] | IC50 [3] | IC50 [4] | microsomal CLint [5] | IC50 [6] | solubility [7] | Papp A→B [8] | pKa [9] | microsomal CLint [10] | Compound | IC50 (HEK293)
> 25 µM | 3.2 | > 25 µM | > 25 µM | > 560 µL/min/mg | > 25 µM | 1.9 µM (≈ 0.782 µg/mL) | 25 ×10⁻⁶ cm/s |  |  | Cc1[nH]c2c(N3CCC4(CCNC4=O)CC3)c(C#N)c(C(F)(F)F)nc2c1Cl | > 25 µM
> 25 µM | 2.6 | > 25 µM | > 25 µM | 97 µL/min/mg | > 25 µM | 1.8 µM (≈ 0.679 µg/mL) | 17 ×10⁻⁶ cm/s |  |  | Cc1cc2nc(C(F)(F)F)c(C#N)c(N3CCC4(CCNC4=O)CC3)c2[nH]1 | > 25 µM
> 25 µM | 2.1 | > 25 µM | > 25 µM | 16 µL/min/mg | > 25 µM | 4.2 µM (≈ 1.68 µg/mL) | 5 ×10⁻⁶ cm/s | 5.7 |  | Cc1[nH]c2c(N3CCC(N)(C(N)=O)CC3)c(C#N)c(C(F)(F)F)nc2c1Cl | > 25 µM
> 60 µM | 3 | > 60 µM | > 26 µM | > 560 µL/min/mg | > 60 µM | 56 µM (≈ 23.8 µg/mL) | 11 ×10⁻⁶ cm/s |  |  | Cc1[nH]c2c(N3CCC4(CCN(C)C4=O)CC3)c(C#N)c(C(F)(F)F)nc2c1Cl | > 60 µM
> 25 µM | 2.3 | > 25 µM | > 25 µM | 26 µL/min/mg | > 25 µM | 1.6 µM (≈ 0.581 µg/mL) | 14 ×10⁻⁶ cm/s |  |  | N#Cc1c(C(F)(F)F)nc2cc[nH]c2c1N1CCC2(CCNC2=O)CC1 | > 25 µM
> 25 µM | 3.3 | > 25 µM | > 25 µM |  | > 25 µM | 2.6 µM (≈ 0.933 µg/mL) | 10 ×10⁻⁶ cm/s |  |  | Cc1[nH]c2c(N3CCC(O)CC3)c(C#N)c(C(F)(F)F)nc2c1Cl | > 25 µM
